Test results taken from ChEMBL document CHEMBL4007399, “Discovery and Synthesis of a Phosphoramidate Prodrug of a Pyrrolo[2,1-f][triazin-4-amino] Adenine C-Nucleoside (GS-5734) for the Treatment of Ebola and Emerging Viruses” (J Med Chem, 2017).

Tests used:
[1] = Drug uptake in cynomolgus monkey epididymis at 10 mg/kg, iv at 4 hrs post dose; format: ADME, organism-based, Macaca fascicularis; settings: in vivo
[2] = tested on: PBMC; experiment: Drug metabolism in rhesus monkey PBMC assessed as ((2R,3S,4R,5R)-5-(4-aminopyrrolo[1,2-f][1,2,4]triazin-7-yl)-5-cyano-3,4-dihydroxytetrahydrofuran-2-yl)methyl tetrahydrogen triphosphate levels at 10 mg/kg, iv administered as single bolus dose up to 2 hrs; format: ADME, organism-based, Macaca mulatta; settings: in vivo
Summary of the method: (§1)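 Rhesus monkeys received a single 10 mg/kg iv slow bolus. The active triphosphate metabolite was measured inside PBMCs over time to build a concentration–time profile. Values are mean ± SD, n = 3 per time point.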

[3] = tested on: Plasma; experiment: Prodrug conversion in rhesus monkey plasma assessed as (2R,3R,4S,5R)-2-(4-aminopyrrolo[1,2-f][1,2,4]triazin-7-yl)-3,4-dihydroxy-5-(hydroxymethyl)tetrahydrofuran-2-carbonitrile formation at 10 mg/kg, iv administered as single bolus dose; format: ADME, organism-based, Macaca mulatta; settings: in vivo
Summary of the method: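 Rhesus monkeys received a single 10 mg/kg iv slow bolus. Plasma was sampled over time, and the prodrug and the parent nucleoside formed from it were both quantified to give a concentration–time profile. Values are mean ± SD, n = 3 per time point.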

[4] = tested on: Ebolavirus; experiment: Antiviral activity against GFP-fused Ebolavirus infected in TERT-immortalized HMVEC assessed as reduction in viral replication preincubated with cells followed by viral infection measured after 3 to 4 days by fluorescence assay; format: functional
[5] = tested on: Brain; experiment: Drug uptake in cynomolgus monkey brain at 10 mg/kg, iv at 168 hrs post dose; format: ADME, organism-based, Macaca fascicularis; settings: in vivo
[6] = tested on: Plasma; experiment: Drug uptake in cynomolgus monkey plasma at 10 mg/kg, iv at 4 hrs post dose; format: ADME, organism-based, Macaca fascicularis; settings: in vivo
[7] = tested on: Human orthopneumovirus; experiment: Antiviral activity against Respiratory syncytial virus A2 infected in human Hep2 cells assessed as reduction of virus-induced cytopathic effect after 4 days by Cell-Titer Glo assay; format: functional, cell-based
[8] = tested on: Ebolavirus; experiment: Antiviral activity against Ebolavirus infected in rhesus monkey assessed as survival rate at 3 mg/kg, iv qd administered continuously starting from day 3 post infection for 12 days measured on day 28 (reference value: 33%); format: functional; settings: Orthoebolavirus, in Macaca mulatta
[9] = tested on: PBMC; experiment: Time at which plasma concentration greater than in vitro EBOV antiviral IC50 in rhesus monkey PBMC assessed as ((2R,3S,4R,5R)-5-(4-aminopyrrolo[1,2-f][1,2,4]triazin-7-yl)-5-cyano-3,4-dihydroxytetrahydrofuran-2-yl)methyl tetrahydrogen triphosphate levels at 10 mg/kg, iv administered as single bolus; format: ADME, organism-based, Macaca mulatta; settings: in vivo; summary of the method: as §1
[10] = Drug metabolism in cynomolgus monkey testes at 10 mg/kg, iv after 168 hrs post dose; format: ADME, organism-based, Macaca fascicularis, Testis; settings: in vivo
[11] = tested on: Ebolavirus; experiment: Antiviral activity against Ebolavirus Kikwit infected in human HeLa cells assessed as reduction in viral glycoprotein levels preincubated with cells for 2 hrs followed by viral infection measured after 48 hrs by immunostaining based assay; format: functional, cell-based; settings: hela
[12] = Drug uptake in cynomolgus monkey testes at 10 mg/kg, iv at 4 hrs post dose; format: ADME, organism-based, Macaca fascicularis, Testis; settings: in vivo
[13] = tested on: Homo sapiens; experiment: Toxicity in phase-1 acute meningoencephalytis patient at 150 mg, iv qd administered daily for 2 days followed by 225 mg for 14 days; format: organism-based; settings: in vivo
[14] = tested on: Ebolavirus; experiment: Antiviral activity against Ebolavirus Kikwit infected in human macrophages preincubated with cells for 2 hrs followed by viral infection measured after 48 hrs; format: functional
[15] = tested on: MT4; experiment: Cytotoxicity against human MT4 cells assessed as reduction in cell viability after 4 to 5 days by Cell-Titer Glo assay; format: cell-based; settings: mt4
[16] = tested on: HEp-2; experiment: Cytotoxicity against human Hep2 cells assessed as reduction in cell viability after 4 to 5 days by Cell-Titer Glo assay; format: cell-based; settings: hep-2
[17] = tested on: Ebolavirus; experiment: Antiviral activity against Ebolavirus infected in rhesus monkey assessed as viral RNA copies at 10 mg/kg, iv administered daily administered daily starting from day 3 post infection measured on day 5 and 7 (reference value: 10^9 copies/ml); format: functional
[18] = tested on: Hepatitis C virus; experiment: Antiviral activity against Hepatitis C virus genotype 1b infected in human HuH7 cells preincubated with cells for 3 days followed by viral infection by luciferase assay; format: functional, cell-based, Hepacivirus hominis
[19] = tested on: Plasma; experiment: Half life in human plasma at 2 uM by LC/MS/MS analysis; format: ADME, cell-free; settings: 2 µM
[20] = tested on: Brain; experiment: Drug uptake in cynomolgus monkey brain at 10 mg/kg, iv at 4 hrs post dose; format: ADME, organism-based, Macaca fascicularis; settings: in vivo
[21] = tested on: Ebolavirus; experiment: Antiviral activity against Ebolavirus infected in rhesus monkey assessed as survival rate at 10 mg/kg, iv administered daily starting from day 3 post infection for 12 days relative to control; format: functional; settings: Orthoebolavirus, in Macaca mulatta
[22] = tested on: Homo sapiens; experiment: Toxicity in iv dosed phase-1 acute meningoencephalytis patient administered as single dose; format: organism-based; settings: in vivo
[23] = Lipophilicity, log D of the compound after 30 mins by HPLC/UV method; format: physicochemical; settings: 0.5 h
[24] = Inhibition of recombinant human DNA polymerase gamma assessed as single nucleotide incorporation rate after 5 to 90 mins in presence of [32P]-D19/D36 as primer/template by PAGE based phosphorimaging assay; parameters: scale not given: the % may be the effect or the level left
[25] = Inhibition of Respiratory syncytial virus A2 RNA-dependent-RNA polymerase assessed as reduction in RNP transcriptional activity after 90 mins in presence of [gamma-32P]ATP by agarose gel based phosphorimaging assay; parameters: species or system Human respiratory syncytial virus A2
[26] = Inhibition of Hepatitis C virus genotype 1b NS5B RNA-dependent-RNA polymerase preincubated for 5 mins followed by [alpha-33P]GTP addition measured after 90 mins by phosphorimaging assay; parameters: species or system Hepatitis C virus subtype 1b
[27] = target: DNA polymerase beta (Homo sapiens, UniProt P06746); experiment: Inhibition of recombinant human DNA polymerase beta preincubated with enzyme followed by addition of dATP/dGTP/TTP as substrate in presence of […] by phosphorimaging assay
[28] = Inhibition of recombinant human DNA polymerase gamma preincubated with enzyme followed by addition of dATP/dGTP/TTP as substrate in presence of […] by phosphorimaging assay
[29] = Drug level in human HeLa cells treated with (2S)-2-ethylbutyl 2-((((2R,3S,4R,5R)-5-(4-aminopyrrolo[1,2-f][1,2,4]triazin-7-yl)-5-cyano-3,4-dihydroxytetrahydrofuran-2-yl)methoxy)(phenoxy)phosphorylamino)propanoate at 1 uM after 2 to 72 hrs; format: ADME, cell-based
[30] = tested on: Macrophage; experiment: Drug level in human macrophages treated with (2S)-2-ethylbutyl 2-((((2R,3S,4R,5R)-5-(4-aminopyrrolo[1,2-f][1,2,4]triazin-7-yl)-5-cyano-3,4-dihydroxytetrahydrofuran-2-yl)methoxy)(phenoxy)phosphorylamino)propanoate at 1 uM after 2 to 72 hrs; format: ADME, cell-based
[31] = target: T1, DNA-directed RNA polymerase, mitochondrial (Homo sapiens, UniProt O00411); experiment: Inhibition of human mitochondrial RNA polymerase after 30 mins in presence of [33P]GTP
T1 sequence (O00411 whole entry): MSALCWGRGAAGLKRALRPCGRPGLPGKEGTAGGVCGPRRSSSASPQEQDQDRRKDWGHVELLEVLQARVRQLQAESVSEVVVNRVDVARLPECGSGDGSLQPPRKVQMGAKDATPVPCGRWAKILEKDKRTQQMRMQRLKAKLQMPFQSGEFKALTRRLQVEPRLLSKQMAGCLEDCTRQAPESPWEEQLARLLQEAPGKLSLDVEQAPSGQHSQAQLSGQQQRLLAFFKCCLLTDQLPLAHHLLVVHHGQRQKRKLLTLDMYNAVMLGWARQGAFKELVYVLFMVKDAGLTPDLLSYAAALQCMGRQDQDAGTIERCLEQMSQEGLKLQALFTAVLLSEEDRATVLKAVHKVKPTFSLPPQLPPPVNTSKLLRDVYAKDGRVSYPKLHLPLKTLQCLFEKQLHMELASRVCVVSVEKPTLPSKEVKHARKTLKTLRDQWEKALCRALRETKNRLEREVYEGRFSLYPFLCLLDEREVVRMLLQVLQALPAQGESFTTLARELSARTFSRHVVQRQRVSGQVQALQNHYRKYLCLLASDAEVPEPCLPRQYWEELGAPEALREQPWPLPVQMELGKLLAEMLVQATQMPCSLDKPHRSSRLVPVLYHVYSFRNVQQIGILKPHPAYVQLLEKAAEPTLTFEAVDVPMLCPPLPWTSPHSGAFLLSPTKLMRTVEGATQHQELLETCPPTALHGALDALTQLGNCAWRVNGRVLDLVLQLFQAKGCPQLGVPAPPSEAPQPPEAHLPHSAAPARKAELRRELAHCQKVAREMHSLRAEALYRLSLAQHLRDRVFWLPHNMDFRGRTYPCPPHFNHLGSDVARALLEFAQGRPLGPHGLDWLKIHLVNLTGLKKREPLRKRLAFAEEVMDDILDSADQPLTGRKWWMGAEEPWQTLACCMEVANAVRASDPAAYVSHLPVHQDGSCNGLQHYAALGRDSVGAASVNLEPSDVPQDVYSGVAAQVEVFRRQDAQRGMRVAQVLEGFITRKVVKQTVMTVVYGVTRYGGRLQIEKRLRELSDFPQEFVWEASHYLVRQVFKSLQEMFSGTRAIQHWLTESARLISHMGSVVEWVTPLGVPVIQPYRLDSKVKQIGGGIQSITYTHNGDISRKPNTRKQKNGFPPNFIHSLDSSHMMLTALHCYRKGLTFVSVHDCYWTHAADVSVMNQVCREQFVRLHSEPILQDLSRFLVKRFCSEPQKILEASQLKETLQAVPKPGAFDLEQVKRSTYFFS

[32] = target: T1, DNA-directed RNA polymerase, mitochondrial; experiment: Inhibition of human mitochondrial RNA polymerase assessed as single nucleotide incorporation rate in presence of 5'-[32P]-R12/D18 as primer/template by PAGE based phosphorimaging assay; parameters: scale not given: the % may be the effect or the level left
[33] = target: T2, DNA polymerase alpha catalytic subunit (Homo sapiens, UniProt P09884); experiment: Inhibition of recombinant human DNA polymerase alpha preincubated with enzyme followed by addition of dATP/dGTP/TTP as substrate in presence of […] by phosphorimaging assay
T2 sequence (P09884 whole entry): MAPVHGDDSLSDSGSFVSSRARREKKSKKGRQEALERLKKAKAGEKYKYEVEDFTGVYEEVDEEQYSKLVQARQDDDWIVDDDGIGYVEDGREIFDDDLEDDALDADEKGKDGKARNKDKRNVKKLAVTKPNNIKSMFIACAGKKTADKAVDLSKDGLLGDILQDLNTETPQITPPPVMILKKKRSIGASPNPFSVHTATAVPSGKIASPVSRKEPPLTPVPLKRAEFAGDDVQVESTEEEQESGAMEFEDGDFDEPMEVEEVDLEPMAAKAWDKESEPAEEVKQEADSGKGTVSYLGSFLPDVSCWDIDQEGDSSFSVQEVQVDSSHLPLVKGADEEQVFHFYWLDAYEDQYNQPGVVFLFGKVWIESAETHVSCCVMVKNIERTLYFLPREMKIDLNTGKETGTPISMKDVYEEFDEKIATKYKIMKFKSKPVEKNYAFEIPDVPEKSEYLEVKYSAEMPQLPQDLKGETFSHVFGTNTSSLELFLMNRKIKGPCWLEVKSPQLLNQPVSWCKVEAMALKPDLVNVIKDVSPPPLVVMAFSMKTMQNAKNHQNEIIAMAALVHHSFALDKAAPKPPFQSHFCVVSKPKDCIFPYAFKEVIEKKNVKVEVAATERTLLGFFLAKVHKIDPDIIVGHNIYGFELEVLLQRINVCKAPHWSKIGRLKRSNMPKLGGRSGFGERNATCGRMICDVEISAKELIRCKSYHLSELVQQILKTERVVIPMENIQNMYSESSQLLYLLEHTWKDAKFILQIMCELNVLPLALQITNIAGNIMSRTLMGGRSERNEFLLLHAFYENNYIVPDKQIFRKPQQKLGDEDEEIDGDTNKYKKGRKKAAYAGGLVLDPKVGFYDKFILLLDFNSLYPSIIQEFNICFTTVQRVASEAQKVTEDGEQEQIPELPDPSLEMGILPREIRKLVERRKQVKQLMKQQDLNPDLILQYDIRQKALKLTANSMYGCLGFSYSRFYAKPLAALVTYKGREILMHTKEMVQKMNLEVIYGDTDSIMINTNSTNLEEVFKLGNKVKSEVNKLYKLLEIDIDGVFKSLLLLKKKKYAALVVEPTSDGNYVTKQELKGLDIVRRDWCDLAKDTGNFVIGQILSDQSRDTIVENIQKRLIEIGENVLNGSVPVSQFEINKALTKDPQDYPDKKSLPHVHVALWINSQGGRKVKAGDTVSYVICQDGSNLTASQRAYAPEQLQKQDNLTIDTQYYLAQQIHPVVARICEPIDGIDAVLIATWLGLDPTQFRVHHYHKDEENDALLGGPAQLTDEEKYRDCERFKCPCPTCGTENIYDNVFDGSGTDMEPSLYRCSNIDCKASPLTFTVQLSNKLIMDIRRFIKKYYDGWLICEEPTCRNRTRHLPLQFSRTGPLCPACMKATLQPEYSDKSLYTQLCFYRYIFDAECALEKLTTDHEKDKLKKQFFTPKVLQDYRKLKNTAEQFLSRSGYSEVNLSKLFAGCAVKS

[34] = tested on: PBMC; experiment: Drug level in rhesus monkey PBMC treated with (S)-2-Ethylbutyl 2-(((S)-(((2R,3S,4R,5R)-5-(4-Aminopyrrolo-[2,1-f][1,2,4]triazin-7-yl)-5-cyano-3,4-dihydroxytetrahydrofuran-2-yl)methoxy)(phenoxy)phosphoryl)amino)propanoate at 10 mg/kg, iv administered as single bolus dose up to 2 hrs; format: ADME, organism-based, Macaca mulatta; settings: in vivo
[35] = Inhibition of RNA polymerase 2 in human HeLa cells preincubated for 5 mins with […] as substrate followed by addition of cell extract measured after 1 hr by SDS-PAGE method
[36] = Drug level in TERT-immortalized HMVEC treated with (2S)-2-ethylbutyl 2-((((2R,3S,4R,5R)-5-(4-aminopyrrolo[1,2-f][1,2,4]triazin-7-yl)-5-cyano-3,4-dihydroxytetrahydrofuran-2-yl)methoxy)(phenoxy)phosphorylamino)propanoate at 1 uM after 2 to 72 hrs; format: ADME, cell-based; settings: human

CCC(CC)COC(=O)[C@H](C)N[P@](=O)(OC[C@H]1O[C@@](C#N)(c2ccc3c(N)ncnn23)[C@H](O)[C@@H]1O)Oc1ccccc1
Drug uptake [1]: Active | Drug metabolism [2]: Metabolite_Detected | Drug metabolism [3]: Metabolite_Detected | EC50 [4]: 53 nM | Drug uptake [5]: Active | Drug uptake [6]: Active | EC50 [7]: 15 nM | survival at 3 mg/kg [8]: 66% | Time [9]: 24 h | Drug uptake [10]: Metabolite_Detected | EC50 [11]: 100 nM | Drug uptake [12]: Active | Activity [13]: Non-Toxic | EC50 [14]: 86 nM | CC50 [15]: 1700 nM | CC50 [16]: 6100 nM | Activity [17]: <80000 mL⁻¹ | EC50 [18]: 57 nM | t1/2 [19]: 1.15 h | Drug uptake [20]: Not Active | survival at 10 mg/kg [21]: 100% | Activity [22]: Non-Toxic | logD [23]: 2.1

N#C[C@@]1(c2ccc3c(N)ncnn23)O[C@H](COP(=O)(O)OP(=O)(O)OP(=O)(O)O)[C@@H](O)[C@H]1O [RDV-TP]
Activity [24]: 0% | IC50 [25]: 1100 nM | IC50 [26]: 5000 nM | IC50 [27]: > 200000 nM | IC50 [28]: > 200000 nM | Drug metabolism [29]: Metabolite_Detected | Drug metabolism [30]: Metabolite_Detected | IC50 [31]: > 200000 nM | Activity [32]: 6% | IC50 [33]: > 200000 nM | Drug metabolism [34]: Metabolite_Detected | IC50 [35]: > 200000 nM | Drug metabolism [36]: Metabolite_Detected
